Results as given in ChEMBL document CHEMBL5724801, “EUbOPEN Chemogenomics Library - Multiplex” (2024).
Several values for one entry are separate records, joined by “and”; a condition that tells them apart may be missing. Equal values may be shown once.

tested on: HEK-293T; assay: Multiplex assay against HEK293T; type: toxicity, cell-based; details: human, 12 h, 1 µM, compound concentration 1 uM
Procedure, shortened: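 Compound was added to live cells that had been stained at seeding with Hoechst33342, BioTracker Green Microtubule Cytoskeleton Dye, MitoTracker Red and Annexin V Alexa Fluor 680, and imaging followed on a CQ1 microscope at 37°C and 5% CO2. CellPathfinder machine-learning gating divided cells into Hoechst high-intensity objects or normal cells, normal cells into healthy, pyknosed or fragmented nuclei, and pyknosed cells into mitotic or apoptotic. Tubulin, mitochondrial-mass and membrane-permeability phenotypes are per cents of healthy-nucleus cells.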

Structure (SMILES)	Population Apoptotic (%)	Population Fragmented Nuclei (%)	Population Healthy Nuclei (%)	Population Hoechst High Intensity Objects (%)	Population Membrane Permeable-Phenotype (%)	Population Mitochondria Different-Phenotype (%)	Population Mitotic Cells (%)	Population Normal (%)	Population Pyknosed Nuclei (%)	Population Tubulin-Different-Phenotype (%)
CC(=O)NCCc1c(Cc2ccccc2)[nH]c2ccccc12 [LUZINDOLE]	38% and 43%	7% and 5%	79% and 80%	11% and 8%	0%	54% and 68%	61% and 56%	88% and 91%	12% and 13%	39% and 27%
N[C@@]1(C(=O)O)CO[C@H]2[C@H](C(=O)O)[C@H]21 [LY-379268]	40% and 42%	6%	81% and 80%	5% and 10%	0% and 1%	38% and 57%	60% and 57%	94% and 89%	12%	26% and 18%
CN1CCN2c3ccccc3Cc3ccccc3C2C1.Cl (stereo not drawn) [MIANSERIN HYDROCHLORIDE]	23% and 46%	5% and 7%	79% and 77%	5% and 10%	0%	36% and 63%	76% and 53%	94% and 89%	14%	21% and 17%

same assay, conditions: human, 12 h, 1 µM, compound concentration 1 uM

Structure (SMILES)	Total Cell Count
CC(=O)NCCc1c(Cc2ccccc2)[nH]c2ccccc12 [LUZINDOLE]	412 and 304
N[C@@]1(C(=O)O)CO[C@H]2[C@H](C(=O)O)[C@H]21 [LY-379268]	396 and 411
CN1CCN2c3ccccc3Cc3ccccc3C2C1.Cl (stereo not drawn) [MIANSERIN HYDROCHLORIDE]	338 and 376

same assay, conditions: human, 12 h, 10 µM, compound concentration 10 uM

Structure (SMILES)	Population Apoptotic (%)	Population Fragmented Nuclei (%)	Population Healthy Nuclei (%)	Population Hoechst High Intensity Objects (%)	Population Membrane Permeable-Phenotype (%)	Population Mitochondria Different-Phenotype (%)	Population Mitotic Cells (%)	Population Normal (%)	Population Pyknosed Nuclei (%)	Population Tubulin-Different-Phenotype (%)
CC(=O)NCCc1c(Cc2ccccc2)[nH]c2ccccc12 [LUZINDOLE]	37% and 53%	8% and 5%	77% and 80%	10% and 9%	0%	61% and 72%	62% and 46%	89% and 90%	14%	45% and 35%
N[C@@]1(C(=O)O)CO[C@H]2[C@H](C(=O)O)[C@H]21 [LY-379268]	27% and 52%	10% and 8%	78% and 79%	8% and 7%	0%	33% and 51%	72% and 47%	91% and 92%	10% and 12%	31% and 18%
CN1CCN2c3ccccc3Cc3ccccc3C2C1.Cl (stereo not drawn) [MIANSERIN HYDROCHLORIDE]	34% and 42%	5%	81% and 85%	9% and 4%	1% and 0%	45% and 53%	65% and 57%	90% and 95%	13% and 8%	40% and 28%

same assay, conditions: human, 12 h, 10 µM, compound concentration 10 uM

Structure (SMILES)	Total Cell Count
CC(=O)NCCc1c(Cc2ccccc2)[nH]c2ccccc12 [LUZINDOLE]	379 and 315
N[C@@]1(C(=O)O)CO[C@H]2[C@H](C(=O)O)[C@H]21 [LY-379268]	437 and 380
CN1CCN2c3ccccc3Cc3ccccc3C2C1.Cl (stereo not drawn) [MIANSERIN HYDROCHLORIDE]	410 and 491

same assay, conditions: human, 24 h, 1 µM, compound concentration 1 uM

Structure (SMILES)	Population Apoptotic (%)	Population Fragmented Nuclei (%)	Population Healthy Nuclei (%)	Population Hoechst High Intensity Objects (%)	Population Membrane Permeable-Phenotype (%)	Population Mitochondria Different-Phenotype (%)	Population Mitotic Cells (%)	Population Normal (%)	Population Pyknosed Nuclei (%)	Population Tubulin-Different-Phenotype (%)
CC(=O)NCCc1c(Cc2ccccc2)[nH]c2ccccc12 [LUZINDOLE]	20% and 40%	12% and 7%	75% and 82%	7% and 8%	0%	33% and 45%	80% and 60%	92% and 91%	11% and 10%	26% and 18%
N[C@@]1(C(=O)O)CO[C@H]2[C@H](C(=O)O)[C@H]21 [LY-379268]	30% and 29%	8% and 7%	79% and 83%	2% and 7%	0%	21% and 31%	70%	97% and 92%	11% and 9%	20% and 13%
CN1CCN2c3ccccc3Cc3ccccc3C2C1.Cl (stereo not drawn) [MIANSERIN HYDROCHLORIDE]	22% and 26%	9% and 10%	80%	1% and 8%	0%	21% and 37%	77% and 73%	98% and 91%	10% and 9%	14% and 16%

same assay, conditions: human, 24 h, 1 µM, compound concentration 1 uM

Structure (SMILES)	Total Cell Count
CC(=O)NCCc1c(Cc2ccccc2)[nH]c2ccccc12 [LUZINDOLE]	546 and 379
N[C@@]1(C(=O)O)CO[C@H]2[C@H](C(=O)O)[C@H]21 [LY-379268]	517 and 481
CN1CCN2c3ccccc3Cc3ccccc3C2C1.Cl (stereo not drawn) [MIANSERIN HYDROCHLORIDE]	479 and 486

same assay, conditions: human, 24 h, 10 µM, compound concentration 10 uM

Structure (SMILES)	Population Apoptotic (%)	Population Fragmented Nuclei (%)	Population Healthy Nuclei (%)	Population Hoechst High Intensity Objects (%)	Population Membrane Permeable-Phenotype (%)	Population Mitochondria Different-Phenotype (%)	Population Mitotic Cells (%)	Population Normal (%)	Population Pyknosed Nuclei (%)	Population Tubulin-Different-Phenotype (%)
CC(=O)NCCc1c(Cc2ccccc2)[nH]c2ccccc12 [LUZINDOLE]	40% and 28%	9% and 11%	81% and 77%	10% and 11%	1% and 0%	40% and 58%	60% and 71%	89% and 88%	8% and 11%	32% and 24%
N[C@@]1(C(=O)O)CO[C@H]2[C@H](C(=O)O)[C@H]21 [LY-379268]	36% and 43%	10% and 8%	79% and 82%	6% and 8%	0%	24% and 39%	63% and 56%	93% and 91%	9%	15%
CN1CCN2c3ccccc3Cc3ccccc3C2C1.Cl (stereo not drawn) [MIANSERIN HYDROCHLORIDE]	24% and 32%	8% and 5%	77% and 84%	5% and 3%	0%	31% and 36%	75% and 67%	94% and 96%	14% and 10%	34% and 21%

same assay, conditions: human, 24 h, 10 µM, compound concentration 10 uM

Structure (SMILES)	Total Cell Count
CC(=O)NCCc1c(Cc2ccccc2)[nH]c2ccccc12 [LUZINDOLE]	502 and 388
N[C@@]1(C(=O)O)CO[C@H]2[C@H](C(=O)O)[C@H]21 [LY-379268]	551 and 470
CN1CCN2c3ccccc3Cc3ccccc3C2C1.Cl (stereo not drawn) [MIANSERIN HYDROCHLORIDE]	486 and 612

same assay, conditions: human, 48 h, 1 µM, compound concentration 1 uM

Structure (SMILES)	Population Apoptotic (%)	Population Fragmented Nuclei (%)	Population Healthy Nuclei (%)	Population Hoechst High Intensity Objects (%)	Population Membrane Permeable-Phenotype (%)	Population Mitochondria Different-Phenotype (%)	Population Mitotic Cells (%)	Population Normal (%)	Population Pyknosed Nuclei (%)	Population Tubulin-Different-Phenotype (%)
CC(=O)NCCc1c(Cc2ccccc2)[nH]c2ccccc12 [LUZINDOLE]	24% and 46%	16% and 12%	78% and 82%	3% and 6%	1% and 0%	16% and 23%	75% and 53%	96% and 93%	5%	12% and 13%
N[C@@]1(C(=O)O)CO[C@H]2[C@H](C(=O)O)[C@H]21 [LY-379268]	26% and 33%	13% and 10%	79% and 81%	3% and 7%	1% and 0%	15% and 22%	73% and 66%	97% and 92%	6% and 7%	9% and 14%
CN1CCN2c3ccccc3Cc3ccccc3C2C1.Cl (stereo not drawn) [MIANSERIN HYDROCHLORIDE]	13% and 37%	15% and 16%	77% and 78%	1% and 3%	1% and 0%	15% and 18%	86% and 62%	98% and 96%	6% and 4%	9%

same assay, conditions: human, 48 h, 1 µM, compound concentration 1 uM

Structure (SMILES)	Total Cell Count
CC(=O)NCCc1c(Cc2ccccc2)[nH]c2ccccc12 [LUZINDOLE]	965 and 522
N[C@@]1(C(=O)O)CO[C@H]2[C@H](C(=O)O)[C@H]21 [LY-379268]	866 and 611
CN1CCN2c3ccccc3Cc3ccccc3C2C1.Cl (stereo not drawn) [MIANSERIN HYDROCHLORIDE]	812 and 761

same assay, conditions: human, 48 h, 10 µM, compound concentration 10 uM

Structure (SMILES)	Population Apoptotic (%)	Population Fragmented Nuclei (%)	Population Healthy Nuclei (%)	Population Hoechst High Intensity Objects (%)	Population Membrane Permeable-Phenotype (%)	Population Mitochondria Different-Phenotype (%)	Population Mitotic Cells (%)	Population Normal (%)	Population Pyknosed Nuclei (%)	Population Tubulin-Different-Phenotype (%)
CC(=O)NCCc1c(Cc2ccccc2)[nH]c2ccccc12 [LUZINDOLE]	27% and 36%	13% and 11%	79% and 82%	9% and 6%	0%	27% and 32%	72% and 63%	90% and 93%	7% and 5%	17% and 19%
N[C@@]1(C(=O)O)CO[C@H]2[C@H](C(=O)O)[C@H]21 [LY-379268]	24% and 25%	16% and 11%	75% and 80%	4%	1% and 0%	18% and 19%	75%	95%	7%	10% and 9%
CN1CCN2c3ccccc3Cc3ccccc3C2C1.Cl (stereo not drawn) [MIANSERIN HYDROCHLORIDE]	24% and 35%	14%	76% and 79%	2% and 1%	0% and 1%	18% and 14%	75% and 64%	97% and 98%	8% and 6%	17% and 11%

same assay, conditions: human, 48 h, 10 µM, compound concentration 10 uM

Structure (SMILES)	Total Cell Count
CC(=O)NCCc1c(Cc2ccccc2)[nH]c2ccccc12 [LUZINDOLE]	742 and 573
N[C@@]1(C(=O)O)CO[C@H]2[C@H](C(=O)O)[C@H]21 [LY-379268]	781 and 689
CN1CCN2c3ccccc3Cc3ccccc3C2C1.Cl (stereo not drawn) [MIANSERIN HYDROCHLORIDE]	702 and 860
